Hits are enriched below; roughly 1.8% of the tested compounds scored in any of these assays.
PG9 Ab binder: binders of HIV-1 gp120 antibody PG9, primary screen, biochemical, TR-FRET; 0.43% of 360,000 active; inhibition, % at 6.7 µM; AID 624416, 2012; TR-FRET gp120-PG9 antibody binding; in the data active means inhibition above about 8.5%
NR2E3 ag-1: NR2E3 agonists in two-hybrid cells, primary screen, cell-based, luminescence, CHO-S, Gal4-NCOR/VP16-NR2E3; Photoreceptor-specific nuclear receptor (Homo sapiens), Q9Y5X4; luciferase; inhibition of corepressor binding, % at 3.98 µM; 0.35% of 360,000 active;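 active means inhibition above the mean of all tested compounds plus 3 SD, cut at about 70% in these data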;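 further: 0% = DMSO with NR2E3 transfected cells and 100% = cells lacking NR2E3 construct; higher means lower luciferase signal from less NR2E3 corepressor binding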
Target sequence (Q9Y5X4 whole entry, looked up, the tested form may be a part): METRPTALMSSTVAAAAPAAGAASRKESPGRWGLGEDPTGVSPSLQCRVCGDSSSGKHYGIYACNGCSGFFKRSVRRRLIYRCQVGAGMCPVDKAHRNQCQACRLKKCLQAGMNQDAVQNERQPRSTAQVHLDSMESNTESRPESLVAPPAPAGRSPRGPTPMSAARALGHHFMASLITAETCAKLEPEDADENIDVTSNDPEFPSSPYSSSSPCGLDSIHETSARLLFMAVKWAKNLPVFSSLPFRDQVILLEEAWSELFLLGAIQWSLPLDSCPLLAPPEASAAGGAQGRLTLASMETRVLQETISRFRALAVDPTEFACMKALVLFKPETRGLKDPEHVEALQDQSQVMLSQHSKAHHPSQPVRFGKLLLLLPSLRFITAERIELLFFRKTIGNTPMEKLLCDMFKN
Rev-erbA mod: modulators of Rev-erb alpha DNA binding, primary screen, biochemical, FITC-DNA, fluorescence polarization, uHTS; Nuclear receptor subfamily 1 group D member 1 (Homo sapiens), P20393; Rev-erbα–FITC-DNA binding, 90 min; activity, % at 10 µM; 0.79% of 370,000 active;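 active means activity above about 14%, limit read from the data; passing the limit was not always enough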;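 further: 0% = DMSO wells with 35 nM protein and 100% = DMSO wells with 750 nM protein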
NR2E3 ag-2: inhibitors of NR2E3-RetCOR corepressor binding, primary screen, NR2E3 agonist project, biochemical, TR-FRET, GST-NR2E3, biotin-RetCOR; 1536-well; 0.12% of 320,000 active; inhibition of corepressor binding, % at 4.78 µM; AID 2300, 2010; Photoreceptor-specific nuclear receptor (Homo sapiens), Q9Y5X4;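 active means percent inhibition above the cutoff of mean plus 3 SD of all tested compounds, set per screening campaign, cut at about 20% in these data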;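 further: 0% = DMSO wells and 100% = biotin wells as full block of FRET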
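Material: NR2E3–RetCOR corepressor complex / Amount: 1.35 nM GST-NR2E3 / Medium: Tris pH 7.5 / Compound: single nominal compound dose of 4.8 µM / Incubation: 5 h at 4 °C / Technique: TR-FRET, Eu(K)-anti-GST donor, streptavidin-D2 acceptor, ex 340, em 617/671 nm / Read-out basis: percent loss of FRET ratio relative to control wells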
GalR3 antag: GalR3 antagonists in HEK293 cells, primary screen, cell-based, fluorescence readout; HEK293 GalR3-CNG cAMP membrane potential fluorescence; galR3 body fused to GalR1 C-terminus; inhibition, % at 3 µM; 0.44% of 360,000 active;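 active means inhibition above the screen-wide average plus 3 SD, cut at about 13% in these data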;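 further: forskolin and galanin both at EC90 stimulate the cells; cAMP rise reported by CNG channel membrane potential dye signal; 0% = forskolin plus galanin with DMSO and 100% = forskolin alone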
Rev-erbA confirm: modulators of Rev-erb alpha DNA binding, confirmation, biochemical, FITC-DNA, fluorescence polarization, single point. shares compounds with Rev-erbA mod. 90 min. activation, % at 25 µM. 61% of 3,000 active;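 active means activation at or above a set limit, or at least 3 SD above the negative control mean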;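 further: 0% = 35 nM protein with DMSO and 100% = 750 nM protein high control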
RORg counter: modulation of RORgamma DNA binding, dose response, counter-screen for Rev-erb alpha modulator project, biochemical, fluorescence polarization, FITC-DNA. shares compounds with Rev-erbA mod. purified RORgamma protein-FITC-DNA binding. IC50, µM. 8% of 910 active. AID 1259320, 2017;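 active means Compounds whose fitted half-maximal concentration for disrupting protein-DNA binding is below 10 micromolar; the record names Rev-erb in its text, so the target is in doubt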
An asterisk follows results filed as active.

Cc1cc(Br)cn2c(Cc3ccccc3C(F)(F)F)c(-c3cccc(Br)c3)nc12 was read as PG9 Ab binder 2, NR2E3 ag-1 -4, Rev-erbA mod 11 and GalR3 antag -1.
O=C(Cn1cnc2ccccc2c1=O)N1CCN(C(=O)C2CCCO2)CC1 (stereo unspecified) was read as Rev-erbA mod 7.
`CC(/C=N/NC(=O)CSc1nnc(SCc2ccc(C)cc2)s1)=C\c1ccco1` gave Rev-erbA mod 1.
`CCOc1ccc(CCNC(=O)CCOc2cc(C)ccc2C)cc1OCC` gave PG9 Ab binder 0, NR2E3 ag-1 -26, Rev-erbA mod -1, NR2E3 ag-2 3 and GalR3 antag -10.
Screening COC(=O)C1CCN(C(=O)c2cc3c(=O)n4cccc(C)c4nc3n2Cc2ccccc2)CC1 returned PG9 Ab binder -3, NR2E3 ag-1 -29, Rev-erbA mod 40*, NR2E3 ag-2 3, GalR3 antag -3 and Rev-erbA confirm 23*.
`CCCCCCCCN1[C@@H](CC(=O)O)c2cc(C(F)(F)F)ccc2S1(=O)=O` gave PG9 Ab binder 1, NR2E3 ag-1 29, Rev-erbA mod -2, NR2E3 ag-2 2 and GalR3 antag 2.
Screening CC(=O)Oc1c(/C=C(\C#N)C(N)=O)[nH]c2ccccc12 returned PG9 Ab binder -43, NR2E3 ag-1 23, Rev-erbA mod 55*, GalR3 antag -8, Rev-erbA confirm 66* and RORg counter >40.
For Nc1c(-c2ccccc2)cnc2c(-c3ccccc3)cnn12 the results were PG9 Ab binder -3, NR2E3 ag-1 -106, Rev-erbA mod -4, NR2E3 ag-2 0 and GalR3 antag -9.
For NC(=O)c1c(NC(=O)c2ccccc2)sc2c1CCc1ccccc1-2 the results were PG9 Ab binder 0, NR2E3 ag-1 -123, Rev-erbA mod 47*, NR2E3 ag-2 2, GalR3 antag -3 and Rev-erbA confirm 18*.
Cc1ccc2nc(-c3ccc(NC(=O)CSc4nnc(-c5ccccc5)n4Cc4ccco4)cc3)sc2c1 was read as Rev-erbA mod 16.
Cc1ccc2[nH]c(=O)c(CN(Cc3ccccc3)Cc3nnnn3C3CCCC3)cc2c1 was read as PG9 Ab binder -1, NR2E3 ag-1 -34, Rev-erbA mod 2, NR2E3 ag-2 2 and GalR3 antag 4.
CNC(=O)CCc1nc(-c2ccc(C(C)C)cc2)no1 was read as Rev-erbA mod -2.
Screening COc1cccc(C(=O)N=c2sc3c(C)ccc(OC)c3n2C)c1 returned PG9 Ab binder -1, NR2E3 ag-1 -95, Rev-erbA mod 24*, NR2E3 ag-2 -1 and Rev-erbA confirm 5.
CCOc1ncccc1C(=O)Nc1cc(S(=O)(=O)N2CCOCC2)ccc1OCC(F)(F)F was read as PG9 Ab binder 0, NR2E3 ag-1 2, Rev-erbA mod 31*, GalR3 antag -4 and Rev-erbA confirm 15*.
For CCOC(=O)c1cc2sc(C)cc2n1CC(=O)N1CCc2ccccc21 the results were PG9 Ab binder -1, NR2E3 ag-1 -14, Rev-erbA mod 22*, NR2E3 ag-2 -2, GalR3 antag -2 and Rev-erbA confirm 24*.
Screening COc1ccccc1C(=O)Nc1nnc(-c2ccc(F)cc2)s1 returned PG9 Ab binder 0, NR2E3 ag-1 -88, Rev-erbA mod 36*, NR2E3 ag-2 2, GalR3 antag -12, Rev-erbA confirm 39* and RORg counter >40.
